CHRM5 antagonist: blocks acetylcholine activation of human M5 receptor. CHO-hM5 cells, Fluo-8 calcium fluorescence, ACh EC80. actives 0.59% (n = 360,000). inhibition, % at 3 µM. P08912;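 active means inhibition above a per-plate cutoff, the mean of that plate's test compounds plus 3 SD, cut at about 27% in these data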;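 further: 0% = acetylcholine EC80 with DMSO and 100% = DMSO without agonist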
Target sequence (P08912 whole entry, looked up): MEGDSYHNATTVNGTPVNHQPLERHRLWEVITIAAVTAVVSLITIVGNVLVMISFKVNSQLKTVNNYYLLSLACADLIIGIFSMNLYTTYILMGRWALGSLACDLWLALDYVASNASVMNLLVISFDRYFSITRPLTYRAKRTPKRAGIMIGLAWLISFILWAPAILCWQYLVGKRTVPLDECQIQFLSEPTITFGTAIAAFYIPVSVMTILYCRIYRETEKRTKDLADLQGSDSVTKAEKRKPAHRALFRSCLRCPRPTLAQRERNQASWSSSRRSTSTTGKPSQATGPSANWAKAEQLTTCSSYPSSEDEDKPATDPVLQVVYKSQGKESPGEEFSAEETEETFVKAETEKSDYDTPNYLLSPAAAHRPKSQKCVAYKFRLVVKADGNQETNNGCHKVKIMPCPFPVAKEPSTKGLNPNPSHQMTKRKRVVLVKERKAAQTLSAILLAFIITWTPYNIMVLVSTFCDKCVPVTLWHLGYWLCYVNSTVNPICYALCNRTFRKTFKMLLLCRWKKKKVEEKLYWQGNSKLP
CHRM4 agonist: CHRM4 agonism in calcium assay; activation, % at 3 µM; CHO-K1 hM4/Gqi5, Fluo-8 calcium fluorescence; vehicle 0%, full acetylcholine response 100%; P08173; actives 0.14% (n = 360,000);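 active means activation above the run mean over all test wells plus 3 SD, cut at about 32% in these data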;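 further: peak over basal fluorescence ratio per well then scaled between controls; 0% = DMSO wells and 100% = acetylcholine at EC100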
CHRM4 antagonist: antagonists of human muscarinic M4 receptor (CHRM4) | inhibition, % at 3 µM | P08173 | actives 0.73% (n = 360,000) | CHO-hM4 cells, ACh EC80, Fluo-8 calcium fluorescence;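 active means inhibition above its plate's cutoff, the mean inhibition of sample wells plus 3 SD, cut at about 27% in these data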;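 further: 0% = acetylcholine EC80 with DMSO and 100% = DMSO without agonist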
M5 ag: CHRM5 agonism in calcium assay. CHO-K1 hM5 cells, Fluo-8 calcium fluorescence; 0% DMSO wells, 100% maximal acetylcholine response. activation, % at 3 µM. actives 0.19% (n = 360,000). AID 624037;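 active means activation above the run's mean over test compounds plus 3 SD, cut at about 23% in these data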;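 further: signal is peak over basal fluorescence ratio across the kinetic read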
M5 PAM: CHRM5 positive allosteric modulation. P08912. CHO-K1 hM5, Fluo-8 calcium, ACh EC20 PAM; 0% = ACh EC20, 100% = ACh EC100. activation, % at 3 µM. actives 0.3% (n = 360,000). AID 624038;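 active means activation above the run cutoff, the mean activation of all test compounds plus 3 SD, cut at about 18% in these data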
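System: CHO-K1 hM5 cells. Reagent: acetylcholine, EC20 level. Compound dosing: single dose, 3 µM nominal final test concentration. Timing: Post-acetylcholine fluorescence recording 140 s. Detection: Fluo-8 calcium fluorescence. Read-out: % activation, ACh-normalized. Benchmarks: ACh EC20 and EC100 wells. Repeats: singlicate, one well per test compound.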
M4 PAM: potentiates acetylcholine response at human M4 receptor; P08173; CHO-K1 hM4/Gqi5, Fluo-8 calcium fluorescence, ACh EC20; 0% = ACh EC20, 100% = maximal ACh; activation, % at 3 µM; actives 0.4% (n = 360,000); AID 624126;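 active means activation above its plate's cutoff, the mean activation of sample wells plus 3 SD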
* marks the source's active call; other numbers are inactive results; ! = not confirmed by another sample. Sampled rows, rich in hits. Any-hit rate of the full collection: about 1.8%.

SMILES	CHRM5 antagonist	CHRM4 agonist	CHRM4 antagonist	M5 ag	M5 PAM	M4 PAM
Cn1c(=O)c2[nH]c(C3CC=CCC3)nc2n(C)c1=O (stereo unspecified)	7	1	-5	3	5	-1
COC(=O)C1=C(C)NC2=C(C(=O)C(C(=O)OC)C(c3ccc(OC)cc3)C2)C1c1ccccn1 (stereo unspecified)	3	5	-19	-2	37*	-2
CNc1nc2cccnc2s1	20	0	7	-2	-8	1
CCCC(=O)Nc1ccc(-c2csc(NNC(C)=O)n2)cc1	-12	0	-9	5	21*	15
O=C(Nc1ccc(F)cc1)c1cc2cc(Cl)ccc2[nH]1	31*	10	-6	2	-14	-1
CC(C(O)C12CC3CC(CC(C3)C1)C2)N1CCCCC1 (stereo unspecified)	6	0	40*	-11	-1	-19
Cc1cc(/C=C2\SC(=S)N(Cc3ccco3)C2=O)c(C)n1-c1ccccc1	6	2	2	12	22*	-1
O=C(CSc1nnc(Cn2nnc3ccccc32)o1)N(Cc1ccc(F)cc1)c1ccccc1	37*	10	21	1	-15	-20
COc1cc(CNc2ccc3[nH]c(=O)[nH]c3c2)cc(Br)c1OCc1ccccc1F	10	3	3	-7	5	5
NC(=O)C1CCN(CC(=O)Nc2cccnc2Cl)CC1	1	2	1	-3	3	-3
COc1ccc(-c2ccc3c(c2)S(=O)(=O)c2cccc(C(=O)N4CCN(C5CCCCC5)CC4)c2C3=O)cc1OC	34*	23	9	6	-32	-8
Cc1onc(-c2c(F)cccc2Cl)c1C(=O)Nc1nccs1	2	11	-4	4	-3	-3
COc1ccc(NC(=O)c2cc(C3CCCCN3S(=O)(=O)c3ccc(C#N)cc3)on2)c(C)c1 (stereo unspecified)	5	10	15	1	-2	-7
COc1cc(O)oc1C=Nc1ccc(Cl)cc1	0	1	-17	-3	-4	17*
CCN1CCN(c2ccc(NC(=O)c3cccc(OCc4ccccc4)c3)cc2)CC1	33*	9	18	-8	-19	-24
O=C(COc1ccccc1)N1c2ccccc2Sc2ccccc21	1	-2	5	-4	-5	-26
COc1ccc(/C=N/Nc2nonc2N)cc1	1	1	8	0	-3	1
COc1ccc(OC)c(NC(=O)NNC(=O)COc2ccc(-c3ccccc3)cc2)c1	-19	1	2	-1	9	-2
COc1ccc(NC(=S)NC(NC(=O)c2ccc(Cl)cc2Cl)C(Cl)(Cl)Cl)c([N+](=O)[O-])c1 (stereo unspecified)	28*	11	-3	6	-21	-1
CN(Cc1nccn1C)C(=O)c1ccc(OC2CCN(CCc3ccccc3)CC2)cc1	28*	0	20	-9	-11	-13
Cc1ccc(CN2C(=O)C(C)Oc3ccc(C)cc32)cc1 (stereo unspecified)	10	-2	-2	-3	-5	-2
CCN(CC(=O)Nc1cc(C)on1)CC(=O)Nc1ccccc1C(F)(F)F	-16	2	0	4	8	8
Cc1c(C)c2ccc(O)c(CN3CCCC3)c2oc1=O	2	0	1	-4	4	8
COc1ccc(C[C@@H]2OC3(C=CC(=O)C=C3)O[C@H]2Cc2ccc(OC)cc2)cc1	15	4	76*	-2	0	-9
O=C(C1CCN(S(=O)(=O)c2ccccc2)CC1)N1CCCCCC1	8	1	2	-5	3	5
SMILES	CHRM5 antagonist	CHRM4 agonist	CHRM4 antagonist	M5 ag	M5 PAM	M4 PAM
CC(C)N(CC#CCC(O)(c1ccccc1)c1ccccc1)C(C)C	9	2	22	-7	-18	-27
COC(=O)CSc1nnc([C@H](Cc2ccccc2)NC(=O)OC(C)(C)C)o1	3	3	-10	-3	-2	-6
CCOc1cc2c3c(c1)C1(OCCO1)C(=O)N3C(C)(C)CC2C (stereo unspecified)	-4	-2	0	-7	0	2
Cn1c(SCC(=O)Nc2ccc3c(c2)CCC3)nnc1C1CC1	-2	3	-20	-3	-6	3
O=C1c2ccccc2S(=O)(=O)c2cc(C(=O)N(c3ccccn3)c3ccccn3)ccc21	-2	77*	-10	67*	-19	2
CCN(CC)Cc1ccccc1Sc1ccccc1	99*	0	53*	-9	-18	-17
CC(C)N(CC#CCC(O)(c1ccccc1)C1CCCC1)CCO (stereo unspecified)	47*	2	14	-9	-19	-17
COc1ccc(OCC(O)CNC(=O)c2sccc2Cl)cc1 (stereo unspecified)	8	3	4	1	-4	-4
N#CC1(CCCN2CCCCC2)c2ccccc2CCc2ccccc21	27	9	26*	-17	-36	-68
CCOc1cc(NC(=S)NCC2CCCO2)c(OCC)cc1NC(=O)c1cccc(F)c1 (stereo unspecified)	3	2	-11	-4	2	9
Cc1ccc(C)n1-c1ccc(C(=O)NN)cc1	8	2	-14	0	21*	1
Cc1ccc(N2CCN(S(=O)(=O)c3c(C)nc4sccn4c3=O)CC2C)cc1 (stereo unspecified)	-3	2	-3	0	0	4
COc1ccc(CCNC(=O)C(=O)N/N=C/c2cccs2)cc1OC	-7	1	2	1	3	-2
CCc1nc2c(OCC3COc4ccccc4O3)cccn2c1N(C)C(=O)c1cccc(OC)c1 (stereo unspecified)	1	7	-7	-1	-4	-1
CCCC(CCC)C(=O)Nc1ccc2c(c1)N(C(=O)CN1CCN(C)CC1)c1ccccc1CC2	31*	1	44*	-11	-19	-24
COc1ccc(CCN(C)C(=O)CN2C(=O)NC3(CCCc4ccccc43)C2=O)cc1OC (stereo unspecified)	2	2	-29	0	-7	27*
CCOC(=O)c1c(C)[nH]c(C(=O)CN2C(=O)C(=O)N(CC(C)C)C2=O)c1C	-22	7	-6	0	-11	-1

Screening results deposited in PubChem BioAssay by The Scripps Research Institute Molecular Screening Center.
